Two compounds from ChEMBL document CHEMBL5260794, “Synthesis and biological evaluation of a new class of benzothiazines as neuroprotective agents” (Eur J Med Chem, 2017) can be followed below.

Usually inhibition in vivo stands for the relative decrease from the control value, in per cent.

Calls of active or inactive are those of the source. The calls are words filed in the database; no cut-off is given here.

For series [1], the system named is SH-SY5Y. The experiment in a line: Neuroprotective activity against glutamate-induced toxicity in human SH-SY5Y cells assessed as reduction in sub G0/G1 phase cells at 10 uM pretreated for 1 hr followed by glutamate challenge measured after 24 hrs by propidium staining based flow cytometry. The class given is functional, cell-based. The following applies: time 25.0 hrs. A digest of the protocol: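 SH-SY5Y cells (2.5 x 10⁵ cells/mL) pretreated 1 h with compound, then given glutamate 50 mM for 24 h. Cells fixed in 70% ethanol (30 min, 4 °C), held at -20 °C for at least 24 h, stained with propidium iodide. Flow cytometry on at least 1x10⁴ cells, cell-cycle phases and sub-G₀/G₁ fraction quantified. 4 independent experiments.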
On the technique in general: In flow cytometry, cells or beads pass a laser one at a time.

Series [2] concerns SH-SY5Y. In words: Neuroprotective activity against glutamate-induced toxicity in human SH-SY5Y cells assessed as reduction in cell shrinkage at 10 uM pretreated for 1 hr followed by glutamate challenge measured after 24 hrs by phase-contrast light microscopic analysis. It counts as functional, cell-based. The conditions noted are these: time 25.0 hrs. In a few lines:
(§1)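 SH-SY5Y cells attached 24 h, then pretreated 1 h with compound (0.1-10 μM) before glutamate 50 mM for 24 h. Viability by MTT. Morphology under phase-contrast microscope, scored by the USP 28 grade scale (0-4). Mean ± SEM of 4 independent experiments run in triplicate or quadruplicate, ANOVA with Dunnett test.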

For series [3], the system named is SH-SY5Y. In words: Neuroprotective activity against glutamate-induced toxicity in human SH-SY5Y cells assessed as reduction in grade 2 to 3 toxicity at 10 uM pretreated for 1 hr followed by glutamate challenge measured after 24 hrs by phase-contrast light microscopic analysis. The following applies: time 25.0 hrs. The class given is functional, cell-based. A digest of the protocol: as §1

Series [4] deals with SH-SY5Y. In words: Neuroprotective activity against glutamate-induced toxicity in human SH-SY5Y cells assessed as reduction in condensed and fragmented nuclei at 10 uM pretreated for 1 hr followed by glutamate challenge measured after 24 hrs by DAPI staining based assay (reference value: 16.9 +/- 1.5%). It counts as functional, cell-based. The following applies: time 25.0 hrs. A digest of the protocol: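 Cells pretreated 1 h with compound (0.1-10 μM), then glutamate 50 mM for 24 h. DAPI staining; cells with condensed or fragmented nuclei scored as apoptotic, reported as percentage. Mean ± SEM of 4 independent experiments.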

Series [5] can be described thus: Cytotoxicity against human SH-SY5Y cells assessed as cell viability at 10 uM measured after 24 hrs by MTT assay. It counts as toxicity, cell-based. In a few lines:
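SH-SY5Y cells (RPMI 1640, 10% FBS, 37 °C, 5% CO₂, exponential growth) seeded 8 x 10⁴ cells/mL and left to attach 24 h, then exposed to compound alone for 24 h. MTT viability read. Morphology graded 0-4 on the USP 28 scale under phase contrast. Compound diluted from DMSO stock in PBS, final DMSO <0.01%.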
On the technique in general: Tetrazolium dyes change colour on reduction, which living cells bring about.

Series [6] deals with SH-SY5Y. In words: Neuroprotective activity against glutamate-induced toxicity in human SH-SY5Y cells assessed as reduction in ROS production measured after 24 hrs by DCFH-DA staining based assay. The class given is functional, cell-based. The following applies: dose 0.1-10 µM. In a few lines:
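Human SH-SY5Y neuroblastoma cells were preloaded with DCFH-DA (5 μM, 30 min) and washed in PBS. They were then pretreated for 1 h with compound (0.1-10 μM; DMSO stock diluted in PBS, final DMSO <0.01%) and challenged with glutamate (50 mM). Fluorescence (ex 485/em 535 nm) was read at 24 h and expressed as % inhibition of glutamate-induced ROS. Data are mean ± SEM of 4 experiments run in triplicate or quadruplicate.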

The test system of series [7] is SH-SY5Y. In words: Neuroprotective activity against 6-OHDA-induced toxicity in human SH-SY5Y cells assessed as cell viability at 0.1 uM pretreated for 1 hr followed by 6-OHDA challenge measured after 2 hrs by MTT assay. The following applies: time 3.0 hrs. The class given is functional, cell-based.
The species entered for series [8] is Rattus norvegicus. In words: Inhibition of transient voltage-dependent sodium current in Wistar rat brain piriform cortex layer by whole cell patch clamp method. It counts as functional. On the technique in general: Patch clamp records ionic current or voltage across a cell membrane.
The species named for series [9] is Rattus norvegicus. In words: Inhibition of transient voltage-dependent sodium current in Wistar rat brain piriform cortex layer assessed as negative shift of inactivation function at 15 uM by whole cell patch clamp method. The class given is functional.
The species entered for series [10] is Rattus norvegicus. The experiment in a line: Inhibition of transient voltage-dependent sodium current in Wistar rat brain piriform cortex layer assessed as reduction in maximal current amplitude at 5 uM by whole cell patch clamp method. The class given is functional.
For series [11], the species on record is Rattus norvegicus. The experiment in a line: Inhibition of transient voltage-dependent sodium current in Wistar rat brain piriform cortex layer assessed as reduction in maximal current amplitude at 15 uM by whole cell patch clamp method. It counts as functional.
Series [12] is filed under the species Rattus norvegicus. The experiment in a line: Inhibition of persistent voltage-dependent sodium current in Wistar rat brain piriform cortex layer at 5 uM by whole cell patch clamp method. It counts as functional.
For series [13], the species on record is Rattus norvegicus. In words: Inhibition of persistent voltage-dependent sodium current in Wistar rat brain piriform cortex layer at 15 uM by whole cell patch clamp method. The class given is functional.
For series [14], the species on record is Rattus norvegicus. In words: Inhibition of persistent voltage-dependent sodium current in Wistar rat brain piriform cortex layer at 50 uM by whole cell patch clamp method. It counts as functional.
Series [15] has as its system SH-SY5Y. In words: Neuroprotective activity against glutamate-induced toxicity in human SH-SY5Y cells assessed as reduction in ROS production at 0.1 to 10 uM by DCFH-DA staining based assay. The following applies: dose 0.1-10 µM, time 24.0 hrs, TDE = time-dependent effect. The class given is functional, cell-based. A digest of the protocol: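 SH-SY5Y cells loaded with DCFH-DA (5 μM, 30 min) and washed before treatment. Pretreated 1 h with compound (0.1-10 μM), then glutamate 50 mM. Fluorescence (ex 485/em 535 nm) read at 1 h or 24 h and expressed as % inhibition of glutamate-induced ROS. 4 independent experiments.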

The species named for series [16] is Rattus norvegicus. The experiment in a line: Inhibition of high voltage-activated calcium current in Wistar rat brain piriform cortex assessed as time required to inhibit barium current by whole cell patch clamp method. The class given is functional. A digest of the protocol: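 Acutely dissociated P15-P22 Wistar rat piriform cortex neurons recorded whole-cell at holding -70 mV. 5 mM Ba²⁺ was the charge carrier, with a Cs methanesulfonate pipette. HVA currents evoked by step or ramp protocols from -60 mV. Compound applied by local perfusion (DMSO 0.02-0.67%). Peak I_Ba amplitude tracked over time, and concentration-response fitted with the sum of two Hill functions.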

`CCN(CC)/C(C)=N/C1=Nc2ccccc2CS1`: the result with SH-SY5Y [1], in the series with SH-SY5Y [2], with SH-SY5Y [3], in the series with SH-SY5Y [4] and in the series on SH-SY5Y [7] was Active. For the same compound, the viability reduction at 24 h, 10 µM in series [5] is 10%. Also, the Activity result in the series with SH-SY5Y [6] is “Dose-Dependent Effect”; in the series listed under Rattus norvegicus [9], 11.8 mV; in the series with SH-SY5Y [15], “Tde”. Further, the inhibition entry in the series filed under Rattus norvegicus [8] was “Dose-Dependent Effect”. The inhibition in vivo at 5 µM in the series filed under Rattus norvegicus [10] came to 26.4%; in the series listed under Rattus norvegicus [12], 70.7%. Also, the inhibition in vivo at 15 µM in the series filed under Rattus norvegicus [11] is 24.2%; in the series filed under Rattus norvegicus [13], 77%. The compound also yielded an inhibition in vivo at 50 µM in the series listed under Rattus norvegicus [14] of 91.8%.

On to `CCCN(CCC)/C(C)=N/C1=Nc2ccccc2CS1`, for which the outcome with SH-SY5Y [1], in the series on SH-SY5Y [2], with SH-SY5Y [3], in the series on SH-SY5Y [4] and with SH-SY5Y [7] was Active. Also, in series [5], the viability reduction at 24 h, 10 µM was found to be 10%. Also, the Activity result is “Dose-Dependent Effect” in the series with SH-SY5Y [6] and “Tde” with SH-SY5Y [15]. The Time in the series filed under Rattus norvegicus [16] was 128.2 ms.
